Screening results deposited in PubChem by several laboratories.
Compounds with a hit are over-represented: about 12% of the library has one in this group of screens.
MT stabilizer – microtubule stabilizers in HeLa cells, primary screen, imaging, high-content imaging. HeLa tubulin immunostaining HCS, 24 h; share of cells brighter than vehicle mean+2SD. % tubulin-high responders, % at 10 µM. 200,000 compounds, 0.83% hits. AID 2205, 2009;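 active means plate Z-score above 3 for both tubulin-high and condensed-nucleus cell shares, with cell loss under 80%, at 10 µM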;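 further: anti alpha tubulin signal scored within the nucleus-defined area of each cell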
L major viab – Leishmania major promastigote growth inhibition, primary screen | Leishmania major promastigotes, resazurin fluorescence viability | inhibition, % at 10 µM | AID 1063, 2008 | 200,000 compounds, 9% hits; in the data active means inhibition above about 50%;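 further: promastigotes grown with compound for 44 hours at 28 °C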
CHOP inhibitor – inhibitors of CHOP promoter induction, primary screen, cell-based, unfolded protein response, luciferase reporter; CHO-K1 CHOP-promoter luciferase, tunicamycin-induced, 15-18 h; AID 2732, 2010; 220,000 compounds, 3.8% hits; inhibition, % at 10 µM;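 active means compounds that reduced the stress-induced luciferase reporter signal by more than about 70% of percent inhibition, limit read from the data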;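 further: 0% = tunicamycin plus vehicle and 100% = wells without tunicamycin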
Dynein transport – inhibitors of GR-EGFP nuclear translocation, primary screen, dynein cargo transport inhibitor project, imaging, high-content, 3617.4 mouse cells; z-score, hits read low; test concentration mostly 20 µM; stimulated with dexamethasone, 1 µM; hits give low values; 220,000 compounds, 0.47% hits;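 active means plate z-score of nuclear minus cytoplasmic receptor signal below a set negative limit, without overly bright fluorescence or cell loss, cut at about -3.5 in these data, passing the limit was not always enough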;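 further: z-score of nuclear minus cytoplasmic ring GR-EGFP intensity difference per well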
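Schedule: 48 h induction, then 1 h compound, then 30 min agonist, 37 °C. Buffer or medium: tetracycline-free induction medium containing charcoal-stripped FBS. Reagent: 1.0 µM final dexamethasone stimulus. Evaluation: nuclear versus cytoplasmic GR-EGFP signal, averaged per well. Signal: high-content fluorescence imaging after fixation.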
b-catenin transl – modulators of beta-catenin nuclear translocation, primary screen, imaging, HeLa cells, immunofluorescence, high-content | nuclear translocation activity, % at 5 µM | 190,000 compounds, 0.3% hits;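 active means nuclear translocation activity above 50% at 5 µM, with a well cell count of 50 or more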;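 further: per-cell ratio of nuclear to cytoplasmic median beta-catenin stain intensity; plate controls were DMSO negative control for no effect and GSK-3 inhibitor IX positive control for full effect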
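System: Human HeLa cells, endogenous beta-catenin | Compound dosing: 5 µM primary, 0.02–20 µM confirmation | Timing: 24 h compound exposure at 37°C, 5% CO2 | Measured by: Fluorescence imaging of beta-catenin antibody stain plus DAPI | Read-out basis: % activation of per-cell nuclear versus cytoplasmic median beta-catenin signal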
Autophagy HCS – autophagy modulators in MEF cells, primary screen, imaging, high-content, MEF GFP-LC3; calls only at 10 µM (by protocol); 190,000 compounds, 0.98% hits; MEF GFP-LC3 puncta imaging; test concentration mostly 10 µM;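 active means percentage of spot-positive cells more than 3 SD above its plate mean, without a fluorescence outlier flag or 80% toxicity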;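 further: spot-positive cell cutoff set from DMSO-treated cells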
CHOP inh conf – retest of CHOP induction inhibitors, confirmation, cell-based; shares compounds with CHOP inhibitor; CHO-CHOP promoter luciferase reporter, tunicamycin-induced, luminescence; inhibition, % at 10 µM; 2,100 compounds, 45% hits; AID 504437, 2011;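 active means mean of three repeat readings of reporter signal inhibition above a set limit, cut at about 70% in these data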;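 further: 0% = tunicamycin plus vehicle and 100% = wells lacking tunicamycin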
Starred values were filed as active, the others as inactive; i = inactive; . = not tested or not shown; + = active, no number.

SMILES	MT stabilizer	L major viab	CHOP inhibitor	Dynein transport	b-catenin transl	Autophagy HCS	CHOP inh conf
CCc1nc(NCC(C)C)c(C#N)c2c1COC(C)(C)C2	5	-4	108*	0.42	-1	i	71*
COc1ccc(CN2CCNC(=O)C2CC(=O)N2CCCCO2)cc1OC (stereo unspecified)	3	-2	28	0.33	2	i	.
COc1ccc2c(C)nc(Nc3nc(C)c(C)c(=O)[nH]3)nc2c1	11	100*	99*	0.86	6	i	106*
CCC1CCC2(CC1)NC(=O)N(CC(=O)c1c(C)[nH]c3ccccc13)C2=O (stereo unspecified)	6	-1	26	0.62	-2	i	.
Cc1ccc2nc(-c3ccc(NC(=O)CSc4nccc(=O)[nH]4)cc3)sc2c1	6	-6	-14	1.2	1	i	.
Cc1sc(NC(=O)/C=C/C(=O)O)c(C(N)=O)c1-c1ccc(C(C)(C)C)cc1	3	44	-8	-2	.	i	.
COc1ccccc1-n1cc([C@@H]2C[C@H]3CN(c4ccccc4)C(=O)[C@]34CCCN24)cn1	8	2	102*	-0.52	0	i	104*
Cc1ccc(S(=O)(=O)CC(=O)c2ccc3c(c2)OCCO3)cc1	.	.	-18	1.5	1	.	.
Cc1ccc2nc(/C(C#N)=C/c3ccc(-c4cccc([N+](=O)[O-])c4)o3)[nH]c2c1	3	21	108*	-0.068	-1	+	52
COCCN(CCOC)C(=O)c1ccc(SCc2ccc(C)cc2)c([N+](=O)[O-])c1	1	-8	16	-0.46	.	i	.
CC1CCN(c2c(NCC3CCC(C(=O)NCc4ccccc4Cl)CC3)c(=O)c2=O)CC1 (stereo unspecified)	3	-6	-7	-0.39	0	i	.
C[N+]1(CCC(=O)c2ccccc2)CCCCC1	4	33	97*	-0.11	-2	i	10
CCN1C(=O)/C(=C2/C=Cc3ccccc3N2C)OC1=S	2	-4	0	-0.63	0	i	.
COc1ccc(C(=O)NCC(=O)N/N=C/C(C)=C/c2ccco2)cc1OC	11	-2	2	-0.23	.	i	.
Cc1ccc2cc(CCNC(=O)c3ccc(Br)o3)c(=O)[nH]c2c1	4	10	23	1.7	1	i	.
CN1C(=O)CS/C1=N\NC(=O)COc1cccc2cccnc12	4	2	-2	0.52	-1	i	.
Cc1c(C(=O)OC/C(O)=C(\C#N)c2nc3ccccc3[nH]2)oc2ccc(Br)cc12	.	.	103*	-1.2	0	.	13
COc1ccc([N+](=O)[O-])cc1NC(=O)c1ccc(-n2nc(C)cc2C)cc1	3	-7	70	-0.44	-2	i	.
O=C(CNC(=O)c1ccc(Cl)cc1)N/N=C/C=C/c1ccccc1	6	2	99*	0.42	-1	i	20
CC(Sc1nnc(-c2ccc(Cl)cc2)n1C)C(N)=O (stereo unspecified)	2	-4	23	-0.76	-5	i	.
CC(C)(C)c1ccc(OCC(O)CN(CCO)CC(O)Cn2ccc3ccccc32)cc1 (stereo unspecified)	2	45	103*	-1.2	1	i	4
CCc1nc(SCC(=O)N2c3ccccc3CC2C)c2c(C)c(C)sc2n1 (stereo unspecified)	1	5	9	-0.34	4	i	.
O=C(O)CCSCCCN1C(=O)c2cccc3cccc(c23)C1=O	3	-4	20	-0.17	-2	i	.
CC(C)Nc1oc(-c2cccc3ccccc23)nc1C#N	2	-7	100*	-1.7	-2	i	19
COc1cc(NC(=O)Cn2c(C)cc3ccccc3c2=O)cc(OC)c1OC	3	0	97*	1.8	2	i	20
SMILES	MT stabilizer	L major viab	CHOP inhibitor	Dynein transport	b-catenin transl	Autophagy HCS	CHOP inh conf
CNc1nc(N/N=C/c2cc3c(cc2[N+](=O)[O-])OCO3)nc(Nc2ccccc2)n1	6	65*	106*	-0.53	1	i	25
CCC(=O)N1N=C(c2c(-c3ccccc3)c3cc(Cl)ccc3[nH]c2=O)CC1c1ccco1 (stereo unspecified)	3	19	103*	-1	2	i	116*
Cc1ccc(OC(=O)Nc2ccccc2)cc1	2	-7	-5	-0.74	0	i	.
CCOc1cccc(-c2nnc3sc(COc4ccccc4)nn23)c1	3	-6	43	-0.16	-5	i	.
O=C(N=Nc1c(O)[nH]c2ccccc12)c1cccc(S(=O)(=O)N2CCCCC2)c1	4	61*	97*	-0.0075	0	i	-27
COCCn1c(SCC(=O)Nc2ccc(C)cc2C)nc2c(oc3ccccc32)c1=O	4	54*	101*	0.47	.	+	22
COc1ccc(NC(=O)c2c(NC(=O)CCC(=O)O)sc(-c3ccccc3)c2C)cc1	3	1	3	1.5	1	i	.
Cc1nonc1NC(=O)CSc1nc(C23CC4CC(CC(C4)C2)C3)nc2ccccc12	.	.	100*	0.26	2	.	-2
Nc1ccc(-c2nc3nc(N)nc(N)c3nc2-c2ccc(N)cc2)cc1	.	.	9	1.3	-2	.	.
FC(F)(F)c1cccc(NC(=S)NCC2COc3ccccc3O2)c1 (stereo unspecified)	3	51*	103*	-0.36	.	i	2
COc1ccc(C2=NN(c3ccccc3)C(c3cn(CCC(=O)O)nc3-c3ccccc3)C2)cc1 (stereo unspecified)	3	1	96*	0.81	0	i	13
CCc1nc2c(c(=O)[nH]1)C1(CCCC1)Cc1ccccc1-2	4	1	25	1.5	-1	i	.
Cc1cc(NC(=O)c2cc3ccccc3oc2=O)no1	2	-2	24	-0.28	0	i	.
CN1CCN(CC(=O)N2CCn3c4c(c5cc(C6CCCCC6)ccc53)CCCC42)CC1 (stereo unspecified)	10	101*	.	4	.	i	132*
Cc1ccc2nc(NC(=O)CSCC(=O)OCC(=O)c3ccc(Br)cc3)sc2c1	2	-7	100*	-1	.	i	107*
COc1cc(/C=C/c2nc(N)nc(-c3ccccc3O)n2)cc(OC)c1OC	4	14	96*	-0.29	2	i	76*
O=C(C1=C(c2ccccc2)C(=O)c2ccccc2C1=O)c1ccccc1	5	24	104*	-1.1	0	+	112*
O=C(CNC(=S)N(Cc1ccccc1Cl)C1CCCC1)NCCN1CCOCC1	3	1	18	0.3	1	i	.
CCOc1ccc2nc(CN3CCN(Cc4ccsc4)C(CCO)C3)ccc2c1 (stereo unspecified)	3	21	7	1.8	0	i	.
COc1ccc2nc(Nc3nc(CSc4nc5ccccc5[nH]4)cc(=O)[nH]3)nc(C)c2c1	7	100*	102*	-0.71	16	i	103*
